The values that follow come from ChEMBL document CHEMBL1125826, “Synthesis and biological activity of 5-amino- and 5-hydroxyquinolones, and the overwhelming influence of the remote N1-substituent in determining the structure-activity relationship” (1991).

Values after ≈ are worked out from the molar mass of the structure shown.

Assay type in all cases: functional
Assay [1] concerns Staphylococcus aureus. Nature of the assay: Antibacterial activity was determined against gram positive organism, Staphylococcus aureus UC76. Put shortly: (§1)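 MIC (µg/mL) by standard microtitration against a panel of 10 Gram-positive and Gram-negative organisms; values averaged from multiple experiments.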
The subject of assay [2] is Bacteria. Description: MIC ratio measured as the mean MICs of gram-negative bacteria. In a few lines: (§2)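 Geometric mean of the microtitration MICs (µg/mL) over the Gram-negative organisms, and separately over the Gram-positive organisms, of the 10-strain panel; individual MICs averaged from multiple experiments.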
Assay [3] deals with Escherichia coli. Description: The in vivo potency was determined in female charles river CD-1 mice infected with Escherichia coli after peroral administration. The settings on record: for ED50: Escherichia coli, po, read-out: PD50. Put shortly: (§3)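 Acute lethal systemic infection in female CD-1 mice, 16 mice per route; single dose given orally by gavage at the time of challenge; median protective dose (PD50, mg/kg) determined.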

The subject of assay [4] is Enterococcus faecalis. Description: Antibacterial activity was determined against gram positive organism, Streptococcus faecalis MGH-2. Put shortly: as §1
Assay [5] deals with Streptococcus pneumoniae. Description: The in vivo potency was determined in female charles river CD-1 mice infected with Streptococcus pneumoniae after peroral administration. Conditions: for ED50: Streptococcus pneumoniae, po, read-out: PD50. In a few lines:
as §3

Assay [6] has as its system Pseudomonas aeruginosa. Nature of the assay: Antibacterial activity was determined against gram negative organism, Pseudomonas aeruginosa UI-18. Put shortly: as §1
For assay [7], the system named is Streptococcus pyogenes. Nature of the assay: The in vivo potency was determined in female charles river CD-1 mice infected with Streptococcus pyogenes after sc administration. Conditions: for ED50: Streptococcus pyogenes, sc, read-out: PD50. Put shortly: (§4)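 Acute lethal systemic infection in female CD-1 mice, 16 mice per route; single subcutaneous dose given at the time of challenge; median protective dose (PD50, mg/kg) determined.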

Assay [8] deals with Escherichia coli. Description: The in vivo potency was determined in female charles river CD-1 mice infected with Escherichia coli after sc administration. The settings on record: for ED50: Escherichia coli, sc, read-out: PD50. In a few lines: as §4
For assay [9], the system named is Streptococcus pyogenes. Nature of the assay: Antibacterial activity was determined against gram positive organism, Streptococcus pyogenes C203. In a few lines: as §1
Assay [10] concerns Bacteria. Nature of the assay: Antibacterial activity was determined against gram negative organism, Providencia rettgeri. M1771. Put shortly:
as §1

The target in assay [11] is DNA gyrase (Escherichia coli) (UniProt P0AES6+P0AES4). Nature of the assay: Minimum inhibitory concentration against Escherichia coli DNA-gyrase in supercoiling assay.
The test system of assay [12] is Streptococcus pneumoniae. Description: Antibacterial activity was determined against gram positive organism, Streptococcus pneumoniae SV-1. In a few lines: as §1
The subject of assay [13] is Escherichia coli. Nature of the assay: Antibacterial activity was determined against gram negative organism, Escherichia coli vogel. In a few lines:
as §1

Assay [14] has as its system Bacteria. Nature of the assay: MIC ratio measured as the mean MICs of gram-positive bacteria. In a few lines: as §2
Assay [15] concerns Klebsiella pneumoniae. Description: Antibacterial activity was determined against gram negative organism, Klebsiella pneumoniae MGH-2. Put shortly: as §1
The test system of assay [16] is Streptococcus pneumoniae. Description: The in vivo potency was determined in female charles river CD-1 mice infected with Streptococcus pneumoniae after sc administration. The settings on record: for ED50: Streptococcus pneumoniae, sc, read-out: PD50. In a few lines:
as §4

Assay [17] deals with Staphylococcus aureus. Nature of the assay: Antibacterial activity was determined against gram positive organism, Staphylococcus aureus H228. In a few lines: as §1
Assay [18] deals with Streptococcus pyogenes. Nature of the assay: The in vivo potency was determined in female charles river CD-1 mice infected with Streptococcus pyogenes after peroral administration. The settings on record: for ED50: Streptococcus pyogenes, po, read-out: PD50. In a few lines:
as §3

The test system of assay [19] is Enterobacter cloacae. Nature of the assay: Antibacterial activity was determined against gram negative organism, Enterobacter cloacae MA2646.
[20] abbreviates: Staphylococcus aureus, read-out: MIC.
[21] abbreviates: Enterococcus faecalis, read-out: MIC.
[22] abbreviates: Pseudomonas aeruginosa, read-out: MIC.
Where [23] appears, read: Streptococcus pyogenes, read-out: MIC.
The mark [24] stands for this setting: Streptococcus pneumoniae, read-out: MIC.
Setting [25] is: Escherichia coli, read-out: MIC.
Setting [26] is: Klebsiella pneumoniae, read-out: MIC.
[27] abbreviates: Enterobacter cloacae, read-out: MIC.

Take `CCNCC1CCN(c2c(F)cc3c(=O)c(C(=O)O)cn(C4CC4)c3c2F)C1` (centres undefined) [PD-117558]: the MIC in [1] (setting [20]) was determined as 0.013 µg/mL (≈ 0.0332 µM); in [4] (setting [21]) it was 0.025 µg/mL (≈ 0.0639 µM); in [6] (setting [22]), 0.4 µg/mL (≈ 1.02 µM); in [9] (setting [23]) it was 0.025 µg/mL (≈ 0.0639 µM); in [10] (Bacteria, read-out: MIC) it was 0.2 µg/mL (≈ 0.511 µM); in [11] it was 0.25 µg/mL (≈ 0.639 µM). Moreover, the MIC is 0.025 µg/mL (≈ 0.0639 µM) in [12] (setting [24]); 0.05 µg/mL (≈ 0.128 µM) in [13] (setting [25]); 0.1 µg/mL (≈ 0.255 µM) in [15] (setting [26]); 0.05 µg/mL (≈ 0.128 µM) in assay [17] (setting [20]); 0.1 µg/mL (≈ 0.255 µM) in [19] (setting [27]). For the same molecule, the Geometric mean MIC over Gram-negative bacteria (µg/mL) in assay [2] is 0.13. Moreover, the ED50 was determined as 4 mg/kg in assay [3]; 2 mg/kg in assay [5]; 2 mg/kg in [7]; 1 mg/kg in assay [8]; 0.5 mg/kg in assay [16]; 5 mg/kg in [18]. Besides, in assay [14], the “Geometric mean MIC over Gram-positive bacteria (µg/mL)” value is 0.025.
For the molecule `CCNCC1CCN(c2c(F)c(N)c3c(=O)c(C(=O)O)cn(C4CC4)c3c2F)C1` (centres undefined), the MIC in [1] (setting [20]) stood at 0.003 µg/mL (≈ 0.00738 µM); in assay [4] (setting [21]) it was 0.025 µg/mL (≈ 0.0615 µM); in assay [6] (setting [22]), 0.2 µg/mL (≈ 0.492 µM); in [9] (setting [23]) it was 0.013 µg/mL (≈ 0.032 µM); in assay [10] (Bacteria, read-out: MIC), 0.1 µg/mL (≈ 0.246 µM); in [11], 0.5 µg/mL (≈ 1.23 µM). The MIC in [12] (setting [24]) was 0.003 µg/mL (≈ 0.00738 µM); in assay [13] (setting [25]), 0.05 µg/mL (≈ 0.123 µM); in assay [15] (setting [26]) it was 0.05 µg/mL (≈ 0.123 µM); in assay [17] (setting [20]), 0.013 µg/mL (≈ 0.032 µM); in assay [19] (setting [27]), 0.05 µg/mL (≈ 0.123 µM). For the same molecule, in assay [2], the Geometric mean MIC over Gram-negative bacteria (µg/mL) was 0.075. The ED50 was 16 mg/kg in assay [3]; 5 mg/kg in [5]; 5 mg/kg in [7]; 2 mg/kg in assay [8]; 3 mg/kg in [16]; 16 mg/kg in [18]. The “Geometric mean MIC over Gram-positive bacteria (µg/mL)” value in assay [14] is recorded as 0.0082.
With `CC1CN(c2c(F)c(N)c3c(=O)c(C(=O)O)cn(C4CC4)c3c2Cl)CCN1` (centres undefined), the MIC turned out to be 0.025 µg/mL (≈ 0.0633 µM) in [1] (setting [20]); 0.1 µg/mL (≈ 0.253 µM) in assay [4] (setting [21]); 0.8 µg/mL (≈ 2.03 µM) in [6] (setting [22]); 0.1 µg/mL (≈ 0.253 µM) in assay [9] (setting [23]); 0.2 µg/mL (≈ 0.507 µM) in [10] (Bacteria, read-out: MIC); 3.8 µg/mL (≈ 9.62 µM) in assay [11]. Moreover, the MIC in [12] (setting [24]) was found to be 0.05 µg/mL (≈ 0.127 µM); in assay [13] (setting [25]), 0.025 µg/mL (≈ 0.0633 µM); in assay [15] (setting [26]) it was 0.1 µg/mL (≈ 0.253 µM); in [17] (setting [20]) it was 0.05 µg/mL (≈ 0.127 µM); in assay [19] (setting [27]), 0.05 µg/mL (≈ 0.127 µM). In addition, the Geometric mean MIC over Gram-negative bacteria (µg/mL) in assay [2] came to 0.11. For the same molecule, the ED50 in assay [3] is 0.7 mg/kg; in assay [5], 12 mg/kg; in [7] it was 4 mg/kg; in assay [8], 0.3 mg/kg; in [16] it was 9 mg/kg; in [18] it was 6 mg/kg. For the same molecule, in [14], the “Geometric mean MIC over Gram-positive bacteria (µg/mL)” value turned out to be 0.057.
Take `NC1CCN(c2c(F)cc3c(=O)c(C(=O)O)cn(C4CC4)c3c2Cl)C1` (stereo in doubt; 1h-4) [CLINAFLOXACIN]: the MIC in [1] stood at 0.013 µg/mL (≈ 0.0355 µM); in assay [4] it was 0.05 µg/mL (≈ 0.137 µM); in assay [6] it was 0.05 µg/mL (≈ 0.137 µM); in [9], 0.05 µg/mL (≈ 0.137 µM); in assay [10], 0.025 µg/mL (≈ 0.0683 µM); in assay [12], 0.025 µg/mL (≈ 0.0683 µM). Moreover, the MIC in [13], in assay [15], in assay [17] and in assay [19] was 0.025 µg/mL (≈ 0.0683 µM) in each case. For the same molecule, the PD50 amounted to 3 mg/kg in assay [3]; 14 mg/kg in assay [5]; 4 mg/kg in assay [7]; 0.6 mg/kg in assay [8]; 5 mg/kg in assay [16]; 10 mg/kg in assay [18]. Besides, the “Geometric mean MIC over Gram-positive bacteria (µg/mL)” value in assay [14] is given as 0.029.
